Measured values: ChEMBL document CHEMBL1140815, “Synthesis and structure-activity relationship studies of tyrosine-based antagonists at the human P2X7 receptor” (Bioorg Med Chem Lett, 2008)

Experiments:
[1] = system: THP-1; assay: Inhibition of BzATP-stimulated IL1-beta release in human THP1 cells at 1 uM by ELISA; format: functional
[2] = molecular target: T1, P2X purinoceptor 7 (Homo sapiens, UniProt Q99572); assay: Antagonist activity at human purinergic P2X7 receptor expressed in HEK293 cells assessed as inhibition of BzATP-induced ethidium bromide uptake; format: functional, cell-based
T1 sequence (Q99572 whole entry): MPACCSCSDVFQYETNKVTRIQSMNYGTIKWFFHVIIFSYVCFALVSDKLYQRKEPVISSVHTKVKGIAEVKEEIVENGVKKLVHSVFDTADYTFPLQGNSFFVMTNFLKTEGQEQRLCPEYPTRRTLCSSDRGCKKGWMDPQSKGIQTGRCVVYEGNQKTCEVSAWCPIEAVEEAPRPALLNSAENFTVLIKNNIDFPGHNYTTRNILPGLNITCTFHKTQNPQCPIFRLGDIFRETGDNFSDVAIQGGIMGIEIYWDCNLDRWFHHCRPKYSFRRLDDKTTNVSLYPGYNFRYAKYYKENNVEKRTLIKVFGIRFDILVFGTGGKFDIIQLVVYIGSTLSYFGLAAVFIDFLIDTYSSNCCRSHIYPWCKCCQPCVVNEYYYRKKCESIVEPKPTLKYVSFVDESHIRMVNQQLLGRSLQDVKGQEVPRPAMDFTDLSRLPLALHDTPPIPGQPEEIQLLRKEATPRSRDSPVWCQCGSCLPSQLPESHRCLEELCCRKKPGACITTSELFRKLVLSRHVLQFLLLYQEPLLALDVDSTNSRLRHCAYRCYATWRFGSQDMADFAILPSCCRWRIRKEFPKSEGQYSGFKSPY
Outline: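 Adherent HEK293 cells stably expressing human P2X7, resuspended at 2.5×10^6 cells/ml in HEPES salt solution (mM: ethidium bromide 0.1, EDTA 1, glucose 5, HEPES 20, KCl 140; pH 7.4). Cells added to compound-containing wells, then BzATP; 37°C for 120 min. Ethidium accumulation read by fluorescence (ex 530/em 590). IC50 from concentration–response curves; mean ± SD, 3–11 repeats.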

[3] = molecular target: T2, P2X purinoceptor 7 (Homo sapiens) (UniProt Q99572); assay: Antagonist activity at human purinergic P2X7 receptor expressed in HEK293 cells assessed as inhibition of BzATP-induced ethidium bromide uptake at 10 uM; format: functional, cell-based
T2 sequence (whole entry): T1 sequence (Q99572 whole entry)

[4] = system: THP-1; assay: Inhibition of BzATP-stimulated IL1-beta release in human THP1 cells by ELISA; format: functional, cell-based
Outline: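 Compound given as a 30 min pretreatment, then 1 mM BzATP for 30 min. Mature IL-1β in the centrifuged supernatant quantified by ELISA.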

[5] = molecular target: T1, P2X purinoceptor 7; assay: Antagonist activity at human purinergic P2X7 receptor expressed in HEK293 cells assessed as inhibition of ATP-induced K(+) efflux; format: functional, cell-based

Row | IC50 [2] | inhibition [3] | IC50 [4] | IC50 [5] | Structure (SMILES) | inhibition at 1 µM [1]
1 | 256 nM | – | – | – | Cc1ccc(S(=O)(=O)Oc2ccc(C[C@H](NC(=O)OCc3ccccc3)C(=O)N3CCN(C(=O)c4ccccc4)[C@H](C)C3)cc2)cc1 | 65%
2 | 517 nM | – | – | – | CC(C)(C)OC(=O)N1CCN(C(=O)[C@H](Cc2ccc(OS(=O)(=O)c3ccc(Br)cc3)cc2)NC(=O)OCc2ccccc2)CC1 | 68%
3 | 861 nM | – | – | – | Cc1ccc(S(=O)(=O)Oc2ccc(C[C@@H](NC(=O)OCc3ccccc3)C(=O)N3CCN(C(=O)OC(C)(C)C)CC3)cc2)cc1 | 56%
4 | 724 nM | – | – | – | Cc1ccc(S(=O)(=O)Oc2ccc(C[C@H](NC(=O)OCc3ccccc3)C(=O)N3CCN(C(=O)c4ccc(C(F)(F)F)cc4)CC3)cc2)cc1 | 65%
5 | 5880 nM | – | – | – | CC(C)(C)OC(=O)N1CCN(C(=O)[C@H](Cc2ccc(OS(=O)(=O)c3ccc(F)cc3)cc2)NC(=O)OCc2ccccc2)CC1 | 56%
6 | – | 28% | – | – | O=C(N[C@@H](Cc1ccc(OS(=O)(=O)c2ccc(NC(=S)NCCCCNC(=S)Nc3ccc(S(=O)(=O)Oc4ccc(C[C@H](NC(=O)OCc5ccccc5)C(=O)N5CCN(C(=O)c6ccccc6)CC5)cc4)cc3)cc2)cc1)C(=O)N1CCN(C(=O)c2ccccc2)CC1)OCc1ccccc1 | 37%
7 | – | 54% | – | – | Cc1ccc(S(=O)(=O)Oc2ccc(C[C@H](NC(=O)OCc3ccccc3)C(=O)N3CCN(C(=O)c4ccc(N(C)C)cc4)[C@@H](C)C3)cc2)cc1 | 68%
8 | 2460 nM | – | – | – | CC(C)(C)OC(=O)N1CCN(C(=O)[C@H](Cc2ccc(OS(=O)(=O)c3ccc(CBr)cc3)cc2)NC(=O)OCc2ccccc2)CC1 | 52%
9 | 319 nM | – | – | – | Cc1ccc(S(=O)(=O)Oc2ccc(C[C@H](NC(=O)OCc3ccccc3)C(=O)N3CCN(C(=O)c4ccc(F)cc4)CC3)cc2)cc1 | 68%
10 | 725 nM | – | – | – | CC(C)(C)OC(=O)N1CCN(C(=O)[C@H](Cc2ccc(OS(=O)(=O)c3ccc(OC(F)(F)F)cc3)cc2)NC(=O)OCc2ccccc2)CC1 | 46%
11 | 260 nM | – | – | – | Cc1ccc(S(=O)(=O)Oc2ccc(C[C@H](NC(=O)OCc3ccccc3)C(=O)N3CCN(C(=O)c4ccccc4)[C@@H](C)C3)cc2)cc1 | 69%
12 | 3540 nM | – | – | – | CC(C)(C)OC(=O)N1CCN(C(=O)[C@H](Cc2ccc(OS(=O)(=O)c3ccc(I)cc3)cc2)NC(=O)OCc2ccccc2)CC1 | 72%
13 | 481 nM | – | 881 nM | – | Cc1ccc(S(=O)(=O)Oc2ccc(C[C@H](NC(=O)OCc3ccccc3)C(=O)N3CCN(C(=O)c4ccc(Br)cc4)CC3)cc2)cc1 | 78%
14 | 504 nM | – | – | – | Cc1ccc(S(=O)(=O)Oc2ccc(C[C@H](NC(=O)OCc3ccccc3)C(=O)N3CCN(C(=O)c4ccccc4)C[C@@H]3C)cc2)cc1 | 45%
15 | 1540 nM | – | – | – | Cc1ccc(S(=O)(=O)Oc2ccc(C[C@H](NC(=O)OCc3ccccc3)C(=O)N3CCN(C(=O)OC(C)(C)C)CC3)cc2)cc1 | 72%
16 | 175 nM | – | 188 nM | – | CN([C@@H](Cc1ccc(OS(=O)(=O)c2cccc3cnccc23)cc1)C(=O)N1CCN(c2ccccc2)CC1)S(=O)(=O)c1cccc2cnccc12 | 83%
17 | 1360 nM | – | – | – | Cc1ccc(S(=O)(=O)Oc2ccc(C[C@@H](C(=O)N3CCN(C(=O)c4ccccc4)CC3)N(C)C(=O)OCc3ccccc3)cc2)cc1 | 47%
18 | 599 nM | – | – | – | Cc1ccc(S(=O)(=O)Oc2ccc(C[C@H](NC(=O)OCc3ccccc3)C(=O)N3CCN(C(=O)c4ccccc4)CC3)cc2)cc1 | 70%
19 | 539 nM | – | – | – | C[C@H]1CN(C(=O)[C@H](Cc2ccc(OS(=O)(=O)c3ccc(C#N)cc3)cc2)NC(=O)OCc2ccccc2)CCN1C(=O)c1ccc(N(C)C)cc1 | 59%
20 | 2010 nM | – | – | – | Cc1ccc(S(=O)(=O)Oc2ccc(C[C@H](NC(=O)OCc3ccccc3)C(=O)N3CCN(C(=O)c4ccc(N(C)C)cc4)CC3)cc2)cc1 | 65%
21 | – | – | – | 40 nM | CC(C)(C)OC(=O)N1CCN(C(=O)[C@H](Cc2ccc(OS(=O)(=O)c3cccc4cnccc34)cc2)NS(=O)(=O)c2cccc3cnccc23)CC1 | –
22 | 117 nM | – | – | – | O=C(N[C@@H](Cc1ccc(OS(=O)(=O)c2ccc([N+](=O)[O-])cc2)cc1)C(=O)N1CCN(C(=O)c2ccccc2)CC1)OCc1ccccc1 | 48%
23 | 780 nM | – | – | – | CC(C)(C)OC(=O)N1CCN(C(=O)[C@H](Cc2ccc(OS(=O)(=O)c3ccc(C#N)cc3)cc2)NC(=O)OCc2ccccc2)CC1 | 60%
24 | – | 55% | – | – | C[C@H]1CN(C(=O)[C@H](Cc2ccc(OS(=O)(=O)c3ccc(I)cc3)cc2)NC(=O)OCc2ccccc2)CCN1C(=O)c1ccc(N(C)C)cc1 | 61%
